Laboratory results reported in ChEMBL document CHEMBL4513216, “Probing the Open Global Health Chemical Diversity Library for Multistage-Active Starting Points for Next-Generation Antimalarials” (ACS Infect Dis, 2020).

Test: Toxicity liver stage against HepG2, at 10uM
Type: cell-based
Parameters: test concentration 10 uM, cell line HepG2-A16-CD81EGFP
Conditions: human, HepG2-A16-CD81EGFP cells; read-out: INHIBITION
How it was run: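 Uninfected HepG2-A16-CD81EGFP cells, 3 × 10^3 per well, 1536-well, plated on prespotted compound at 10 μM final, parasite-free screening media added to match infected plates; puromycin 10 μM positive, DMSO 0.5% negative; run in parallel with 48 h PbLuc assay at 37 °C, 5% CO2; viability by CellTiter-Glo luminescence, normalized to controls.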

| SMILES | cytotoxicity at 10 µM |
| --- | --- |
| COC1CCCN(Cc2nc(Cc3ccccc3F)no2)C1 (stereo not given) | -4.23% |
| CCn1cnnc1CN(C)C(=O)C1CCC(=O)N(CC2CCCCC2)C1 (stereo not given) | -1.33% |
| CN(CC(=O)NCCc1ccccn1)C(=O)c1cccs1 | 2.26% |
| c1cncc(-c2c[nH]c([C@@H]3COCCN3Cc3ccncc3)n2)c1 | 3.25% |
| CC1=C[C@@H](CN2CCN(C)CC2)[C@H](C(C)C)C[C@H]1Cc1nnc(C)o1 | -0.39% |
| Cn1cncc1-c1nnc([C@H]2CCN(Cc3ccc(F)c(F)c3)C2)o1 | 3.04% |
| CCS(=O)(=O)N1CCC(c2nnc(C3CC3)o2)CC1 | -10.7% |
| Cc1cnc(N2C[C@@H]3[C@@H](C2)OCC(=O)N3C)nc1 | -3.4% |
| CCOc1cccc(CNc2ccccc2C(=O)OC)c1O | 6.69% |
| CC(C)c1nnc2ccc(N3CCC(C(N)=O)CC3)nn12 | 8.63% |
| CCn1cc(NC(=O)C(C)n2ncc(Cl)c2C)c(C(=O)NCC(C)C)n1 (stereo not given) | 0.557% |
| C=CNC(=O)c1nnc2ccc(N3CCOCC3)cc2n1 | 8.85% |
| CNC(=O)C1(C)CN(S(=O)(=O)c2cccc(OC)c2)CCO1 (stereo not given) | -1.43% |
| CN(C)C(=O)c1cncnc1-c1ccc(CNC(=O)C2CC2)cc1 | 2.33% |
| Cc1c(C(=O)N2CCC(C(=O)c3nc4ccccc4s3)CC2)cnn1C | 6.32% |
| CCCC1c2cccn2CCN1C(=O)Cn1cnc2sc(C)cc2c1=O (stereo not given) | -0.35% |
| COc1ccc(CC(=O)N2CCN(Cc3ccco3)C[C@H]2C)cc1OC | 1.02% |
| Nc1nccnc1C1CN(C(=O)c2ccc3c(c2)OCO3)CCO1 (stereo not given) | -23.7% |
| NC(=O)CN1CCOCC(Cc2ccccc2Cl)C1 (stereo not given) | 3.18% |
| CCc1nnc(Nc2cccc(C3CCN(C(=O)CO)CC3)n2)s1 | -3.86% |
| O=c1[nH]c(-c2ccccn2)nc2c1CCN(Cc1cccc(O)c1)C2 | -17.6% |
| O=C(C1CCCC1)N1CC2(CCNC2)OCc2ccccc21 (stereo not given) | 8.9% |

| SMILES | cytotoxicity at 10 µM |
| --- | --- |
| COc1ccccc1CN1CCCC2(Cc3ccccc3CNC2=O)C1 (stereo not given) | 6.2% |
| CC(=O)N1CCCN(C(=O)NC(C)c2ccc(C)o2)CC1 (stereo not given) | 2.72% |
| COC(=O)C(C)CN(C)S(=O)(=O)c1c(Br)cc2[nH]c(=O)oc2c1Cl (stereo not given) | 8.73% |
| CC1c2cc(F)ccc2CCN1CCS(=O)(=O)C(C)C (stereo not given) | 2.72% |
| Cc1cc(C)c(C(=O)N(C)CCN(C)C(=O)OC(C)(C)C)[nH]1 | 3.87% |
| CC(CNC(=O)N(C)Cc1ccco1)N1CCc2sccc2C1 (stereo not given) | -13.7% |
| Cc1csc(C(C)(C)NCC(=O)N(C)Cc2ccc(C)o2)n1 | -1.12% |
| CCc1nnc(C(C)N2CCC(NC(=O)C3CCCCC3)CC2)o1 (stereo not given) | -8.35% |
| Cc1nc(CN(C)S(=O)(=O)c2ccccc2C(F)(F)F)no1 | -3.03% |
| CCc1nnsc1C(=O)NCC1CN(CC(C)C)CCO1 (stereo not given) | 0.537% |
| CCC(=O)NCC(=O)Nc1ncc(I)cc1C | 5.4% |
| O=C(NCc1ccccc1CN1CCCC1=O)Nc1nccs1 | 9.66% |
| CCOC(C)c1nc(CN2CCC(C3OCCO3)CC2)cs1 (stereo not given) | -1.91% |
| CC(=O)N1CCN(C(=O)CN2CCN(c3cccc(C)c3)CC2)CC1 | -1.75% |
| Cc1cc(NC(=O)C(C)Nc2cccc(COCc3ccco3)c2)no1 (stereo not given) | -1.42% |
| COCCn1cc(NC(=O)NCC(C)N2CCOCC2)cn1 (stereo not given) | 1.18% |
| Cc1noc(C)c1CN(C)C(=O)c1ccc2c(c1O)OC(C)(C)C2 | -2.92% |
| CCOCCCC(=O)NS(=O)(=O)c1ccc(C)s1 | 10% |
| O=C1C(Sc2nnnn2C2CC2)CCN1c1ccccc1Cl (stereo not given) | 2.4% |
| Cc1ccc(-c2ncc(CNc3cnccc3CO)s2)o1 | -10.9% |
| CCc1nc(C2CCCN2Cc2ncc(C)c(OC)c2C)no1 (stereo not given) | 3.3% |
| Cc1cc(CN2CCN(Cc3cnc4c(c3)c(C)nn4C)CC2)on1 | -12.6% |

| SMILES | cytotoxicity at 10 µM |
| --- | --- |
| COc1ccc(NC(=O)N2CCCCC2c2ncc[nH]2)cc1 (stereo not given) | 10.4% |
| c1csc(-c2nnc(CSCCN3CCOCC3)o2)c1 | -5.77% |
| Cc1ccc(OCCNC(=O)C2CCOCC2)c(C)c1 | 16.4% |
| Cc1cc(C)n(CC2CCCCN2CC(=O)Nc2nncs2)n1 (stereo not given) | -4.25% |
| COCCn1ccc(NC(=O)Nc2ccc(C(N)=O)c(F)c2)n1 | 2.63% |
| COCc1cnc2n1CCN(C(=O)c1cnc3ccccc3c1)C2C (stereo not given) | -110% |
| CN1CCC2(CC1)OC(C(=O)NCc1cccnc1)Cn1ccnc12 (stereo not given) | -87.3% |
| CC[C@@H](CO)Nc1nccc(-c2cnc3sc(C)cn3c2=O)n1 | -14% |
| Cc1[nH]c(-c2ccccc2)nc1C(=O)N1CCC(O)(CO)CC1 | 1.1% |
| Cn1ccnc1CN1CCc2ncnc(N3CCCC(C#N)C3)c2CC1 (stereo not given) | -5.1% |
| Cc1cc2nc(C(C)C)cc(N3CCC(O)CC3)n2n1 | -8.63% |
| O=C(CCN1CCCCO1)NC1CCCN(CC2CCCCC2)C1 (stereo not given) | 4.21% |
| OCC1(Cc2cccc(Cl)c2)CCCN(c2ncccn2)C1 (stereo not given) | 0.668% |
| CC(C)n1ccnc1C1CCN(c2nccc(C(F)(F)F)n2)CC1 | 2.52% |
| CC1(c2ccccc2)CCC(=O)N(CCN2CCOC2=O)C1 (stereo not given) | 3.37% |
| Cc1cccnc1CCNC(=O)[C@@]12CNC[C@@H]1CN(S(C)(=O)=O)C2 | -0.973% |
| COc1cccc(N2CCN(C(=O)C(O)c3ccccc3Cl)CC2=O)c1 (stereo not given) | 3.25% |
| COc1ccc(CN2CCC3(CCCNC3)C2)cc1Cn1cccn1 (stereo not given) | -10.1% |
| CC(=O)Nc1ccc2nc(CN(C)Cc3snnc3C)ccc2c1 | -12.8% |
| CCc1cc(N2CCC(NCCc3ccccc3F)CC2)nc(C)n1 | 7.33% |
| CCC(CO)N(Cc1ccccn1)C(=O)c1ncccc1C (stereo not given) | 3.42% |
| COc1ccc(OC2CCN(C(=O)C(C)Cn3cccn3)CC2)cc1 (stereo not given) | 5.43% |

| SMILES | cytotoxicity at 10 µM |
| --- | --- |
| Cc1ccccc1C(=O)N1CC[C@@H](N2CCC(O)CC2)[C@H](O)C1 | 2.94% |
| CCC(C(=O)NCc1ccncc1)N(c1ccc(F)cc1)S(C)(=O)=O (stereo not given) | -5.48% |
| CSc1nccc(N2CCN(C)C3(CCC(=O)N(CC4CC4)CC3)C2)n1 (stereo not given) | 5.6% |
| Cc1nccn1Cc1nnc(C2CCCN(c3cnccn3)C2)n1C (stereo not given) | 2.73% |
| CCn1nc(C)c(CCNC(=O)C2CCCN(C(=O)N(C)C)C2)c1C (stereo not given) | 0.874% |
| Cc1nccn1-c1cccc(C2CCCN(C3CCCCC3)C2)n1 (stereo not given) | -2.65% |
| c1cnn(CC2CCCN2Cc2nc(C3CC3)no2)c1 (stereo not given) | 1.61% |
| Cc1csc(CNC(=O)N2CCN(Cc3cc(C)on3)CC2)n1 | -5.49% |
| O=C(NCCn1cccn1)c1ccn(-c2cccc(F)c2)n1 | -4.58% |
| Cc1nc(CNC(=O)NCC(O)c2ccccc2)cs1 (stereo not given) | 0.682% |
| Cc1cc(C)c(CNC(=O)CCC2CCCO2)c(=O)[nH]1 (stereo not given) | 5.1% |
| N#CC1(C(=O)N2CCCN(c3nccs3)CC2)CCCCC1 | -5.83% |
| Cc1nc(CN2CCCC(NCc3ccc(C(N)=O)cc3)C2)no1 (stereo not given) | -9.47% |
| CN(C)c1ncccc1CNS(=O)(=O)c1ccc(F)c(F)c1 | -7.18% |
| Cc1nc(CN2CCC(N3CCN(C)C3=O)CC2)no1 | -22% |
| Cc1ccc(S(=O)(=O)NC(=O)COc2cccc(C(N)=O)c2)s1 | -12.7% |
| N#Cc1ccc(OCCN2CCn3c(nnc3C3CC3)C2)cc1 | -3.75% |
| OC(CNCCn1cccn1)c1cccc(Br)c1 (stereo not given) | -5.98% |
| Cc1cnn(CC2CN(CC(=O)Nc3ccncc3)CCO2)c1 (stereo not given) | -3.75% |
| COc1c(C2CCCN2Cc2nc(C)c(C)o2)c(C)nn1C (stereo not given) | -2% |
| CC(C)(C)c1nc(CN(Cc2cccs2)CC2CCCO2)no1 (stereo not given) | -10% |
| CC(C)N1CCN(C(=O)Cc2csc(-c3ccco3)n2)CC1 | -2.93% |

| SMILES | cytotoxicity at 10 µM |
| --- | --- |
| CN(C)CC(=O)N1CCN(C(=O)c2cccc3[nH]ncc23)CC1 | -11.6% |
| CCN(Cc1cccc(F)c1)Cn1nc(C)c2c(C)onc2c1=O | -3.54% |
| CSCc1ccc(C(=O)N2CCN(CC(C)O)CC2)cc1 (stereo not given) | -6.23% |
| CCN(Cc1ccc2c(c1)OCCO2)C(=O)NCc1nncn1CC | -4.35% |
| CCn1cc(NC(=O)C2CCN(CC(=O)N3CCOCC3)CC2)cn1 | -3.46% |
| Cc1ccc(-c2nc(CCNC(=O)CCN3CCOC3=O)co2)cc1 | 2.33% |
| CC(NC(=O)N1CCC(OCc2ccccc2)CC1)c1nncn1C (stereo not given) | -1.49% |
| COCc1nc(C(=O)N2CCCC2c2noc(C(C)C)n2)cs1 (stereo not given) | 0.866% |
| CC(CNCc1ccc(Cl)cc1)Oc1ccccn1 (stereo not given) | 5.01% |
| O=C(NCc1ccco1)[C@@H]1CCO[C@@H]2CCN(C3CCOCC3)C[C@H]21 | -74.9% |
| CCCS(=O)(=O)N1CCOC2(CCCN(c3ccccn3)C2)C1 (stereo not given) | 4.23% |
| Cc1nc(CO[C@@H]2CN(Cc3cccnc3)[C@@H]3COC[C@@H]32)cs1 | 5.05% |
| CCN1CCC(CNCc2c[nH]nc2C(C)(C)C)C1 (stereo not given) | -7.77% |
| Fc1ccc(CN2C[C@@H]3OCCN(CCN4CCCC4)[C@@H]3C2)cc1 | -3.58% |
| Cc1ccc(CN2CCOC3(COCCN(S(C)(=O)=O)C3)C2)s1 (stereo not given) | 10.8% |
| Cc1ncsc1CN1CC[C@H]2OCC[C@@]2(C(=O)NC(C)C)C1 | 9.38% |
| Cc1nc(CN2C[C@@H]3CN(C(=O)NC(C)C)C[C@@H]3C2=O)cs1 | -76.2% |
| Cc1ccsc1C(=O)N1Cc2ncn(C)c2C(COCC2CC2)C1 (stereo not given) | 6.76% |
| O=C(C1CCOC1)N1CCN(CCn2cccn2)c2ncccc2C1 (stereo not given) | -104% |
| CN(C)CCOCC1CN(Cc2ccsc2)Cc2ccnn2C1 (stereo not given) | 3.01% |
| CC(C)(C)c1cc(CN2C[C@@H]3CC[C@H]2CN(Cc2cscn2)C3)n[nH]1 | 5.13% |
| CC1=C(C#N)C(=O)NC(=O)/C1=C\c1c(C)[nH]n(-c2ccc(Cl)cc2)c1=O | -8.94% |
